From ChEMBL document CHEMBL1240523, “Small-molecule inhibitors of NADPH oxidase 4” (J Med Chem, 2010)

Key:
Type in all cases: cell-based
[1] = target: T1, NADPH oxidase 4 (Homo sapiens) (UniProt Q9NPH5); assay: Inhibition of NOX4 expressed in HEK293 FS cells at 10 uM assessed as H2O2 production by H2O2/Tyr/LPO assay
T1 sequence (whole entry): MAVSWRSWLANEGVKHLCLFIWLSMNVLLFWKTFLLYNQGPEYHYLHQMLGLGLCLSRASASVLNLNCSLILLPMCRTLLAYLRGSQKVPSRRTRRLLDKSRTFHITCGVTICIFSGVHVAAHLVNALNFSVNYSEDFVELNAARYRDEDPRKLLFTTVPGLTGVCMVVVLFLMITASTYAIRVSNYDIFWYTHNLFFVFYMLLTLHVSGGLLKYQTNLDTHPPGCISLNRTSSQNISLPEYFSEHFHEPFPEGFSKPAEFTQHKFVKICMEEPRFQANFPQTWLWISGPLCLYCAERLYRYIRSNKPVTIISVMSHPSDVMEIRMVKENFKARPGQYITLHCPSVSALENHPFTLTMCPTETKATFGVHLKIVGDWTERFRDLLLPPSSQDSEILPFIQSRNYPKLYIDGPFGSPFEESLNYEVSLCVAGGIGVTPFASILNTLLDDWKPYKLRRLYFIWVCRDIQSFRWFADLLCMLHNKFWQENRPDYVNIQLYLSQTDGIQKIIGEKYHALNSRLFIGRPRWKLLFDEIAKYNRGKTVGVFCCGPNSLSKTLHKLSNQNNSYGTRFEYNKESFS
Procedure, shortened: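 Primary screen at 10 μM in the H2O2/Tyr/LPO cellular assay. HEK 293 FS cells overexpress NOX4. The LPO enzyme forms fluorescent o,o'-dityrosine from L-tyrosine and H2O2, detected by spectrofluorometric plate reader. Inhibition expressed relative to DPI.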

[2] = Cytotoxicity against human free style HEK293 cells after 72 hrs; conditions: FreeStyle HEK293 cells
Procedure, shortened: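 Luminescent cell viability kit read-out; cells exposed to 10 μM compound for 72 h. Values expressed as percentage of live cells.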

NADPH oxidase 4 = target: T2, NADPH oxidase 4 (Homo sapiens, UniProt Q9NPH5); assay: Inhibition of NOX4 expressed in HEK293 FS cells assessed as H2O2 production by H2O2/Tyr/LPO assay
T2 sequence (Q9NPH5 whole entry): T1 sequence (whole entry)
Procedure, shortened: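 Cell-based H2O2/Tyr/LPO assay in free-style HEK 293 F cells transfected to overexpress constitutively H2O2-producing NOX4. NOX4-generated H2O2 drives LPO conversion of L-tyrosine to fluorescent o,o'-dityrosine, read on a spectrofluorometric plate reader. IC50 estimated from an eight-point curve, 1/2 dilution series from 10 to 0.078 μM.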

[3] = target: T1, NADPH oxidase 4 (Homo sapiens); assay: Inhibition of NOX4 expressed in HEK293 FS cells at 10 uM assessed as H2O2 production by H2O2/Tyr/LPO assay substituted with 3 uM H2O2; conditions: values are per cent of control
Procedure, shortened: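 Redox-activity counter-screen: transfected cells replaced by 3 μM H2O2 in the H2O2/Tyr/LPO read-out (LPO plus L-tyrosine giving fluorescent dityrosine). Compounds at 10 μM final, to detect breakdown of H2O2 independent of NOX4.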

SMILES	inhibition [1] [%]	cytotoxicity at 72 h [2] [%]	IC50 (NADPH oxidase 4) [nM]	% inhibition of H2O2 signal (cell-free redox counter-screen) [3] [%]
O=C(O)c1cc(NCc2ccccc2O)ccc1O	89	102	960	5.35
O=C(NCCc1ccc(O)c(O)c1)C(=O)Nc1cccc([N+](=O)[O-])c1	104	74.9	1640	-3.5
O=C(N/N=C/c1ccc(O)c(O)c1)C(=O)N/N=C/c1ccc(O)c(O)c1	105	99.5	1160	7.6
O=C1Nc2ccc([N+](=O)[O-])cc2/C1=C/c1ccc(O)c(O)c1	102	123	1130	0.39
O=C(N/N=C/c1cccc(O)c1O)C(=O)N/N=C/c1cccc(O)c1O	103	67.2	910	-4.58
COC(=O)c1cc(NCc2ccccc2O)ccc1O	91	106	1270	3.83
O=C(O)c1cc(NCc2cc(O)ccc2O)ccc1O [LAVENDUSTIN C]	82	88.7	1340	72.4
O=c1cc(-c2ccc(O)cc2)oc2cc(O)cc(O)c12 [APIGENIN]	105	108	1130	-1.2
O=c1c(O[C@H]2O[C@H](CO)[C@@H](O)[C@H](O)[C@H]2O)c(-c2ccc(O)c(O)c2)oc2cc(O)cc(O)c12 [MIQUELIANIN]	105	–	–	-1.86
CC(C)c1cc(/C=C2\C(=O)Nc3ccccc32)cc(C(C)C)c1O	102	18.7	630	-0.88
Nc1ccc(Nc2ncnc3c2sc2ccc(N)cc23)cc1	101	60.5	1070	-2.78
O=c1c(O)c(-c2ccc(O)cc2)oc2cc(O)cc(O)c12 [KAEMPFEROL]	105	119	1200	2.09
Nc1cccc(Nc2ncnc3c2sc2ccc(N)cc23)c1	98	106	240	17.9
COc1cc(/C=C2\C(=O)Nc3ccc(NC(C)=O)cc32)ccc1O	104	112	1400	-5.16
O=c1c2cc(O)c(O)cc2c2cc(O)c(O)cc2n1Cc1cc([N+](=O)[O-])ccc1O	104	90.6	170	-4.8
COc1cc(O)c2c(=O)c(OC)c(-c3ccc(O)c(O)c3)oc2c1	88	–	1020	–
O=c1c2cc(O)c(O)cc2c2cc(O)c(O)cc2n1Cc1cccc([N+](=O)[O-])c1	101	112	260	-4.9
COc1cc(CCNC(=O)C(=O)Nc2cccc(N)c2)ccc1O	104	82.4	1300	-3.3
N#Cc1ccccc1Cn1c(=O)c2cc(O)c(O)cc2c2cc(O)c(O)cc21	97	108	590	4.8
O=c1c(O)c(-c2ccc(O)c(O)c2)oc2cc(O)cc(O)c12 [QUERCETIN]	94	102	680	–
C=CCN(CC=C)C(=S)/N=C1\C(=O)Nc2cc(C)c(O)c(C)c21	100	–	–	–
COc1cc(O)cc2oc(-c3ccc(O)c(O)c3)c(O)c(=O)c12	100	121	740	3.17
O=c1cc(-c2ccc(O)c(O)c2)oc2cc(O)cc(O)c12 [LUTEOLIN]	106	110	850	–
O=c1c2cc(O)c(O)cc2c2cc(O)c(O)cc2n1Cc1ccc([N+](=O)[O-])cc1	93	108	1580	-6.11
C=CCN(CC=C)C(=S)N=C1C(=O)Nc2cc(C)c(O)c(C)c21	–	97.8	1000	–
O=c1c2cc(O)c(O)cc2c2cc(O)c(O)cc2n1Cc1ccccc1S(=O)(=O)c1ccccc1	95	113	1580	-1.05
